Screens from PubChem BioAssay.
Hits are enriched below; roughly 3% of the tested compounds scored in any of these assays.
CHRM4 agonist – agonists of human muscarinic M4 receptor (CHRM4). P08173. CHO-K1 hM4/Gqi5, Fluo-8 calcium fluorescence; vehicle 0%, full acetylcholine response 100%. activation, % at 3 µM. 0.14% of 360,000 active;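 active means activation above the run mean over all test wells plus 3 SD, cut at about 32% in these data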;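 further: peak over basal fluorescence ratio per well then scaled between controls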
Target sequence (P08173 whole entry, looked up): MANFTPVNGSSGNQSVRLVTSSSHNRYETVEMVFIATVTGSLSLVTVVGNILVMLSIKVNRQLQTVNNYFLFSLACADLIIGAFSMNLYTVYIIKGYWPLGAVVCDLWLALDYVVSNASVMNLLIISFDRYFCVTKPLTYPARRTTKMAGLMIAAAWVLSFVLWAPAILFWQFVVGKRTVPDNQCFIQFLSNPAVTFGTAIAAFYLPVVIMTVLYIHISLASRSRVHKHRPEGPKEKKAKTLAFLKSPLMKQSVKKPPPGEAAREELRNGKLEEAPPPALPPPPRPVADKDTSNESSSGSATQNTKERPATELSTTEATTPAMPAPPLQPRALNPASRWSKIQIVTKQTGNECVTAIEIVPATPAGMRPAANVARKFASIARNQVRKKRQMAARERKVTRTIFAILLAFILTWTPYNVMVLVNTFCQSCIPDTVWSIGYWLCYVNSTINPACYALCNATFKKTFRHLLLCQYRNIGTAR
TAAR1 antag – human TAAR1 antagonism | Q96RJ0 | CHO RD-HGA16 TAAR1, Fluo-8 calcium fluorescence, antagonist | inhibition, % at 3 µM | 1.5% of 360,000 active | AID 624466;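 active means inhibition above a per-plate cutoff, the mean inhibition of test compounds on that plate plus 3 SD, cut at about 49% in these data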
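System: CHO RD-HGA16 cells bearing hTAAR1. Reagent: EC80 β-phenethylamine stimulus. Schedule: seeding 17-24 h prior, 75-min 37 °C, 30-min RT dye loading. Signal: Fluo-8 intracellular calcium dye fluorescence, real-time kinetic reads. Read-out: % inhibition from peak post-agonist over basal fluorescence ratio. Benchmarks: vehicle wells and EC80 agonist wells. Replicates: n of 1.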
M4 PAM – CHRM4 positive allosteric modulation. P08173. CHO-K1 hM4/Gqi5, Fluo-8 calcium fluorescence, ACh EC20; 0% = ACh EC20, 100% = maximal ACh. activation, % at 3 µM. 0.4% of 360,000 active;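 active means activation above its plate's cutoff, the mean activation of sample wells plus 3 SD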
TAAR1 agonist – human TAAR1 agonism. Q96RJ0. CHO RD-HGA16 TAAR1, Fluo-8 calcium fluorescence; vehicle wells 0%, saturating PEA agonist 100%. activation, % at 3 µM. 0.99% of 360,000 active. AID 624467;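 active means activation above the mean activation of all test compounds in the run plus 3 SD, cut at about 38% in these data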
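System: CHO-derived RD-HGA16 cells with stable Gα16 and human TAAR1 / Times: 17-24 h plating, Fluo-8 75 min 37 °C, 30 min RT / Technique: calcium-sensitive Fluo-8 signal, excitation 470-495, emission 515-575 nm / Measure: % activation relative to PEA EC100 response / Benchmarks: DMSO and PEA EC100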
CHRM4 antagonist – CHRM4 antagonism in calcium assay; P08173; CHO-hM4 cells, ACh EC80, Fluo-8 calcium fluorescence; inhibition, % at 3 µM; 0.73% of 360,000 active; AID 624125;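 active means inhibition above its plate's cutoff, the mean inhibition of sample wells plus 3 SD, cut at about 27% in these data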
TAAR1 ag confirm – confirmation of human TAAR1 agonists. shares compounds with TAAR1 agonist. CHO RD-HGA16 TAAR1, Fluo-8 calcium fluorescence; scaled: DMSO 0%, maximal phenethylamine 100%. activation, % at 3 µM. 82% of 2,400 active. AID 651783;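 active means activation above a cutoff set at the run's mean compound activation plus 3 SD, cut at about 39% in these data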
Ga16 nonsel ag – nonselective agonism, TAAR1 counter-screen; activation, % at 3 µM; CHO-Ga16 parental, Fluo-8 calcium fluorescence; normalized to maximal ATP response, DMSO zero; shares compounds with TAAR1 agonist; 50% of 2,400 active;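 active means activation above the run cutoff, the mean activation over all tested wells plus 3 SD, cut at about 12% in these data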
TAAR1 desensitize – TAAR1 response desensitization, agonist counter-screen; CHO RD-HGA16 hTAAR1, Fluo-8 calcium, beta-PEA response inhibition; 46% of 2,400 active; shares compounds with TAAR1 agonist; inhibition, % at 3 µM;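 active means inhibition above the run cutoff, the mean inhibition of all test compounds plus 3 SD, cut at about 49% in these data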;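 further: beta-PEA stimulus applied at its EC80; loss of beta-PEA calcium signal after compound pretreatment read as receptor desensitization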
Ga16 antag count – nonselective Ga16 antagonism, counter-screen; shares compounds with TAAR1 agonist; CHO-Ga16 ATP-induced calcium, Fluo-8 fluorescence; AID 651952; inhibition, % at 3 µM; 39% of 2,400 active;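 active means inhibition above the plate's mean compound inhibition plus 3 SD, computed per plate, cut at about 22% in these data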
Large screens that a line does not name were inactive (follow-up assays come after a bar, where shown).

C=CCC[C@H](Cc1ccc(F)cc1)C(=O)OC[C@H](Cc1c[nH]c2ccccc12)NC(=O)[C@@H](CC=C)CC(=O)NCCO	TAAR1 antag 74.5, TAAR1 agonist 64.6 | TAAR1 ag confirm inactive | Ga16 nonsel ag 25.0 | TAAR1 desensitize 68.8 | Ga16 antag count 52.8
Cc1ccc(S(=O)(=O)N(C)c2ccc(OC(=O)CN3C(=O)NC4(CCCC4)C3=O)cc2)cc1	none
COc1cc(F)ccc1Oc1cccc2c1S(=O)(=O)N([C@H](C)c1ccccc1)C[C@@H](COCc1ccccc1)O2	none (no result: CHRM4 agonist, M4 PAM, CHRM4 antagonist)
CCOC(=O)[C@H]1[C@H]2COc3ccc(Br)cc3[C@@H]2N2C(=O)c3cc(OC)c(OC)cc3NC(=O)[C@@]12C	TAAR1 agonist 75.8 | TAAR1 ag confirm 100.5 | Ga16 nonsel ag 43.7 | TAAR1 desensitize inactive | Ga16 antag count inactive
Cc1cccc(NS(=O)(=O)c2cccc(C(=O)N3CCN(c4ccccn4)CC3)c2)c1	none
O=C(O)COCC(=O)NCc1csc2ccccc12	TAAR1 agonist 51.4 | TAAR1 ag confirm 54.9 | Ga16 nonsel ag inactive | TAAR1 desensitize inactive | Ga16 antag count inactive
O=C(NCCc1ccccc1)c1ccc2c(c1)OCCCO2	TAAR1 agonist 46 | TAAR1 ag confirm 60 | Ga16 nonsel ag inactive | TAAR1 desensitize inactive | Ga16 antag count inactive
C/C(=N\NC(=O)c1nnn(-c2nonc2N)c1-c1ccc2c(c1)OCO2)c1cccs1	TAAR1 antag 95.8, TAAR1 agonist 144.3 | TAAR1 ag confirm 126.9 | Ga16 nonsel ag 100.9 | TAAR1 desensitize 90.5 | Ga16 antag count 60.7
Cc1cccc(NC(=O)c2ccc(Cl)c(S(=O)(=O)N3CCc4ccccc43)c2)n1	none
CCOCCOc1cccc(C(=O)NC(c2ccccc2)c2ccccc2)c1	none (no result: TAAR1 antag, TAAR1 agonist) | Ga16 nonsel ag inactive | Ga16 antag count inactive
Cc1nn(-c2ccccc2)c(C)c1/C=N/n1c(-c2ccncc2)n[nH]c1=S	TAAR1 agonist 47 | TAAR1 ag confirm 93 | Ga16 nonsel ag 18 | TAAR1 desensitize inactive | Ga16 antag count inactive
Cc1[nH]nc2c1C(c1cccc(C(F)(F)F)c1)NC2=O (stereo unspecified)	none (no result: CHRM4 agonist, M4 PAM, CHRM4 antagonist)
COCCNC(=O)c1c(N)[nH]c(C(=O)c2ccc(Br)cc2)c1-c1ccc(Br)cc1	none (no result: CHRM4 agonist, M4 PAM, CHRM4 antagonist)
Cc1cccc(CCN2C(Nc3ccccc3)=NC[C@@H]2CC(C)C)c1	CHRM4 agonist 136.8, TAAR1 antag 106.8, TAAR1 agonist 127.2, CHRM4 antagonist 59.0 | TAAR1 ag confirm 111.5 | Ga16 nonsel ag 87.3 | TAAR1 desensitize 102.1 | Ga16 antag count 80.2
Nc1c(-c2n[nH]c(=S)n2-c2ccc(Cl)cc2Cl)cnn1-c1ccccc1	TAAR1 agonist 96.6 | TAAR1 ag confirm 72.8 | Ga16 nonsel ag 44.1 | TAAR1 desensitize inactive | Ga16 antag count 28.4
CSc1ccccc1OCc1cc(C(=O)NCCC2=CCCCC2)no1	TAAR1 agonist 55 | TAAR1 ag confirm 38 | Ga16 nonsel ag inactive | TAAR1 desensitize 89 | Ga16 antag count 58
OC(c1ccccc1)(c1ccccc1)C1CCN(CCCOc2cccc(F)c2)CC1	TAAR1 agonist 45 (no result: CHRM4 agonist, M4 PAM, CHRM4 antagonist) | TAAR1 ag confirm inactive | Ga16 nonsel ag inactive | TAAR1 desensitize inactive | Ga16 antag count inactive
Oc1ccc(/C=N/Nc2ccnc3cc(Cl)ccc23)cc1O	TAAR1 antag 65, TAAR1 agonist 97 | TAAR1 ag confirm 106 | Ga16 nonsel ag inactive | TAAR1 desensitize 92 | Ga16 antag count inactive
Cc1ccc(CC2(OCCN(C)C)CCC(C(C)(C)C)CC2)cc1 (stereo unspecified)	TAAR1 agonist 63 | TAAR1 ag confirm 85 | Ga16 nonsel ag 45 | TAAR1 desensitize 75 | Ga16 antag count 41
Cc1ccc(N2CN(CCc3ccccc3)CNC2=S)cc1	TAAR1 antag 60, M4 PAM 14, TAAR1 agonist 73 | TAAR1 ag confirm 90 | Ga16 nonsel ag inactive | TAAR1 desensitize 81 | Ga16 antag count inactive
O=C(Cn1cnc([N+](=O)[O-])n1)N/N=C/c1ccccc1O	TAAR1 agonist 53 | TAAR1 ag confirm 69 | Ga16 nonsel ag inactive | TAAR1 desensitize inactive | Ga16 antag count inactive
CCN1/C(=C\C(=S)Nc2ccccc2)Sc2ccccc21	none
COc1cccc(NC(=O)COC(=O)C2CCCCC2)c1	none
CC(=O)N1CCOc2ccc(S(=O)(=O)NCCc3ccccc3)cc21	TAAR1 agonist 55.6 | TAAR1 ag confirm 63.7 | Ga16 nonsel ag inactive | TAAR1 desensitize inactive | Ga16 antag count inactive
CN(c1cccnc1)c1ccc(NC(=O)Cc2cn(Cc3ccccc3)c3ccccc23)cc1Br	none (no result: CHRM4 agonist, M4 PAM, CHRM4 antagonist)
CCN(CC)S(=O)(=O)c1ccc(N2CCOCC2)c(NC(=O)c2ccc(F)cc2)c1	none
COc1cccc(NC(=O)c2cc(-c3ccco3)nc3ccccc23)c1	none
O=C(NCC1CCN(C(=O)C(=O)c2cccs2)CC1)c1ccc2ccccc2c1	none (no result: CHRM4 agonist, M4 PAM, CHRM4 antagonist)
COc1ccccc1N1CN(CCc2ccccc2)CNC1=S	TAAR1 antag 57, TAAR1 agonist 83 | TAAR1 ag confirm 101 | Ga16 nonsel ag inactive | TAAR1 desensitize 84 | Ga16 antag count inactive
Cc1ccc(-c2csc(N3CCN(CCCn4c(C(F)(F)F)nc5ccccc54)CC3)n2)cc1	none
COCCn1nnnc1C(c1ccc(O)c(OC)c1)N1CCc2ccccc2C1 (stereo unspecified)	TAAR1 antag 84, TAAR1 agonist 86 | TAAR1 ag confirm 103 | Ga16 nonsel ag inactive | TAAR1 desensitize 97 | Ga16 antag count inactive
CCCCCn1nc(C(=O)OCC(=O)c2c(N)n(C)c(=O)n(C)c2=O)c2ccccc2c1=O	none
CC(C)N(C)CCOC(=O)/C=C/c1ccccc1	TAAR1 antag 54, TAAR1 agonist 73 | TAAR1 ag confirm inactive | Ga16 nonsel ag inactive | TAAR1 desensitize inactive | Ga16 antag count inactive
COC(=O)C[C@H]1CC[C@H](NC(=O)Nc2ccccc2)[C@@H](CO)O1	none
C=CCN1C(c2cccc(C(F)(F)F)c2)=CS/C1=C(\C#N)c1nnc(N2CCOCC2)n1-c1ccccc1	none
CCCc1ccc2c(C(F)(F)F)cc(C(F)(F)F)cc2n1	none
Cc1nc2ccc(NC(=O)C3CCN(S(=O)(=O)c4cccs4)CC3)cc2s1	TAAR1 agonist 41 | TAAR1 ag confirm inactive | Ga16 nonsel ag 12 | TAAR1 desensitize inactive | Ga16 antag count inactive
O=C(O)/C=C/C(=O)NCCc1cccc(Cl)c1	TAAR1 antag 75.7, TAAR1 agonist 69.3 | TAAR1 ag confirm 92.9 | Ga16 nonsel ag inactive | TAAR1 desensitize 96.4 | Ga16 antag count inactive
